# From ChEMBL document CHEMBL4364323, “Synthesis and biological evaluation of moxifloxacin-acetyl-1,2,3-1H-triazole-methylene-isatin hybrids as potential anti-tubercular agents against both drug-susceptible and drug-resistant Mycobacterium tuberculosis strains” (Eur J Med Chem, 2019)
# How the values were obtained:
# Format in all cases: functional
# Details in all cases: 168 h
# [1] = tested on: Mycobacterium tuberculosis; assay: Antimycobacterial activity against multidrug (isoniazid and rifampicin) resistant Mycobacterium tuberculosis 1 incubated for 7 days by rapid direct susceptibility test
# Outline: (§1)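 Two-fold compound dilutions were mixed with MTB suspension containing 4×10 -3 mg cells per well and incubated at 37 °C in a wet box. MIC was read from the quantity and state of cells in each well under a continuous visual high-magnification system and was re-determined 7 days later.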
# [2] = tested on: Mycobacterium tuberculosis; assay: Antimycobacterial activity against multidrug (isoniazid and rifampicin) resistant Mycobacterium tuberculosis 2 incubated for 7 days by rapid direct susceptibility test; outline: as §1
# [3] = tested on: Mycobacterium tuberculosis; assay: Antimycobacterial activity against rifampicin-resistant Mycobacterium tuberculosis incubated for 7 days by rapid direct susceptibility test; outline: as §1
SMILES,MIC [1] [µg/mL],MIC [2] [µg/mL],MIC [3] [µg/mL]
COc1c(N2C[C@H]3CCCN(C(=O)Cn4cc(CN5C(=O)/C(=N/NC(N)=S)c6ccccc65)nn4)[C@H]3C2)c(F)cc2c(=O)c(C(=O)O)cn(C3CC3)c12,0.25,0.5,0.25
NNC(=O)c1ccncc1 [ISONIAZID],64,> 128,0.5
CO[C@H]1/C=C/O[C@@]2(C)Oc3c(C)c(O)c4c(O)c(c(/C=N/N5CCN(C)CC5)c(O)c4c3C2=O)NC(=O)/C(C)=C\C=C\[C@H](C)[C@H](O)[C@@H](C)[C@@H](O)[C@@H](C)[C@H](OC(C)=O)[C@@H]1C [RIFAMPIN],> 128,> 128,> 128
COc1c(N2CCNC(C)C2)c(F)cc2c(=O)c(C(=O)O)cn(C3CC3)c12 (centres undefined) [GATIFLOXACIN],0.25,0.5,1
COc1c(N2C[C@@H]3CCCN[C@@H]3C2)c(F)cc2c(=O)c(C(=O)O)cn(C3CC3)c12 [MOXIFLOXACIN],0.25,0.25,0.5
CO/N=C1/C(=O)N(Cc2cn(CC(=O)N3CCC[C@@H]4CN(c5c(F)cc6c(=O)c(C(=O)O)cn(C7CC7)c6c5OC)C[C@@H]43)nn2)c2ccccc21,0.5,1,1
COc1c(N2C[C@H]3CCCN(C(=O)Cn4cc(CN5C(=O)C(=O)c6ccccc65)nn4)[C@H]3C2)c(F)cc2c(=O)c(C(=O)O)cn(C3CC3)c12,0.5,0.25,0.5
COc1c(N2C[C@H]3CCCN(C(=O)Cn4cc(CN5C(=O)/C(=N/NC(N)=S)c6cc(F)ccc65)nn4)[C@H]3C2)c(F)cc2c(=O)c(C(=O)O)cn(C3CC3)c12,1,2,1
